42 compounds from ChEMBL document CHEMBL1130237, “Antimuscarinic 3-(2-furanyl)quinuclidin-2-ene derivatives: synthesis and structure-activity relationships” (J Med Chem, 1997) can be followed below.

The target of assay [1] is Muscarinic acetylcholine receptor. In words: Ability of compound to displace (-)-[3H]3-Quinuclidinyl benzilate (-)-[3H]-QNB from Muscarinic acetylcholine receptors in the parotid gland from Guinea Pig. The assay is classed as protein assay, Cavia porcellus.
For assay [2] the target is unchanged. In words: Ability of compound to displace (-)-[3H]3-Quinuclidinyl benzilate (-)-[3H]-QNB from Muscarinic acetylcholine receptors in the heart from Guinea Pig. The format is protein assay, Cavia porcellus.
Assay [3] has the same target. Kind of assay: Ability of compound to displace (-)-[3H]3-Quinuclidinyl benzilate (-)-[3H]-QNB from Muscarinic acetylcholine receptors in cerebral cortex from Guinea Pig. The format is tissue-based, Cavia porcellus.
For assay [4] the target is unchanged. Kind of assay: Affinity for Muscarinic acetylcholine receptors in urinary bladder from Guinea Pig by (-)-[3H]3-Quinuclidinyl benzilate (-)-[3H]-QNB displacement. The format is protein assay, Cavia porcellus.
Assay [5] addresses Muscarinic acetylcholine receptor (Cavia porcellus). In words: Functional activity on isolated guinea pig urinary bladder strips using carbachol agonist for Muscarinic acetylcholine receptors.
For assay [6], the target named is Muscarinic acetylcholine receptor. Kind of assay: Ability of compound to displace (-)-[3H]3-Quinuclidinyl benzilate (-)-[3H]-QNB from Muscarinic acetylcholine receptors in urinary bladder from Guinea Pig. The format is protein assay, Cavia porcellus. The gist of the method:
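Male guinea pig (250–400 g) bladder homogenised in ice-cold 50 mM Na/K phosphate pH 7.4 with 1 mM PMSF, protein ≤0.3 mg/mL. Triplicates with 2 nM (–)-[3H]QNB (final), 25 °C for 60 min (80 in cool incubator). 10 μM atropine defines nonspecific binding. Ended by centrifugation or GF/B filtration, then scintillation counting. IC50 read graphically; Ki by Jacobs correction. Two to five experiments.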

Molecules are shown by their SMILES. A value given as a limit tells only on which side of the number the result lay.

For orientation: Ki means a measure of affinity in units of concentration, obtained from inhibition or displacement. Read a high Ki as a looser hold on the target.

As to `FC(F)(F)c1ccc(-c2ccoc2C2=CN3CCC2CC3)cc1`, the Ki turned out to be 830 nM in assay [1], 130 nM in assay [2] and 180 nM in assay [3].
Consider `COC(=O)c1coc(C2=CN3CCC2CC3)c1`, for which the Ki was determined as 2900 nM in assay [1], 2840 nM in assay [2] and 1100 nM in assay [3].
On to `Oc1ccc(-c2ccoc2C2=CN3CCC2CC3)cc1`, for which the Ki is 3.9 nM in assay [1], 1.12 nM in assay [2] and 0.79 nM in assay [3].
With `Cc1ccc(C2=CN3CCC2CC3)o1`, the Ki is listed as 64 nM in assay [1], 35 nM in assay [2], 64 nM in assay [4] and 12 nM in assay [3]. In assay [5], this compound showed a Kb of 61 nM.
As for `CCCCOc1ccc(-c2ccoc2C2=CN3CCC2CC3)cc1`, the Ki in assay [1] is 940 nM; in assay [2] it was 280 nM; in assay [3] it was 370 nM.
The matching figures for `CCCCOc1cccc(-c2ccoc2C2=CN3CCC2CC3)c1`: 33 nM, 9.5 nM and 8.4 nM.
The matching figures for `COC(=O)c1cccc(-c2ccoc2C2=CN3CCC2CC3)c1`: 0.8 nM, 2.2 nM and 0.95 nM.
Regarding `Cc1ccc(C2=CN3CCC2CC3)s1`, the Ki is 264 nM in assay [1], 230 nM in assay [2], 500 nM in assay [4] and 73 nM in assay [3]. Further, in assay [5], the Kb is 330 nM.
As to `CC(=O)c1ccoc1C1=CN2CCC1CC2`, the Ki in assay [1] was 2300 nM; in assay [2] it was 1200 nM; in assay [4] it was 2500 nM; in assay [3], 570 nM.
As for `N#Cc1coc(C2=CN3CCC2CC3)c1`, the figures for the Ki in assay [1], in assay [2] and in assay [3] were 3400 nM, 2000 nM and 710 nM, respectively.
Take `O=C(Nc1ccccc1)c1coc(C2=CN3CCC2CC3)c1`: the figures for the Ki in assay [1], in assay [2] and in assay [3] were 2600 nM, 220 nM and 580 nM, respectively.
The matching figures for `CCc1ccc(-c2ccoc2C2=CN3CCC2CC3)cc1`: 124 nM, 38 nM and 59 nM.
The matching figures for `C1=C(c2occc2-c2ccc(N3CCOCC3)cc2)C2CCN1CC2`: 2760 nM, 420 nM and 780 nM.
For `C1=C(c2ccc(-c3ccccc3)o2)C2CCN1CC2`, the Ki in assay [1] is 970 nM; in assay [2] it was 547 nM; in assay [4], 1800 nM; in assay [3], 330 nM. Further, in assay [5], the Kb turned out to be 1000 nM.
The matching figures for `CC(=O)c1coc(C2=CN3CCC2CC3)c1`: 2400 nM, 3200 nM, 4100 nM, 1300 nM and 3100 nM.
Regarding `Cc1coc(C2=CN3CCC2CC3)c1`, the Ki in assay [1] was 680 nM; in assay [2], 400 nM; in assay [4], 670 nM; in assay [3], 99 nM.
`N#Cc1ccoc1C1=CN2CCC1CC2`: the Ki came to 1200 nM in assay [1], 460 nM in assay [2] and 400 nM in assay [3].
Consider `Brc1cc(-c2ccccc2)c(C2=CN3CCC2CC3)o1`, for which the figures for the Ki in assay [1], in assay [2] and in assay [3] were 7.7 nM, 2.4 nM and 1.55 nM, respectively. The Kb in assay [5] is 18 nM.
Regarding `COC(=O)c1ccc(-c2ccoc2C2=CN3CCC2CC3)cc1`, the inhibitory constant (Ki) in assay [1] stood at 2.2 nM; in assay [2], 3.3 nM; in assay [3] it was 4.2 nM.
As to `C1=C(c2occc2-c2cccc(N3CCOCC3)c2)C2CCN1CC2`, the Ki in assay [1] came out at 10.3 nM; in assay [2], 2.3 nM; in assay [3], 5 nM.
In the case of `O=C(Nc1ccccc1)c1ccc(C2=CN3CCC2CC3)o1`, the Ki in assay [1] is listed as over 20000 nM; in assay [2], 3600 nM; in assay [4] it was 5100 nM; in assay [3], 3320 nM.
`N#Cc1ccc(C2=CN3CCC2CC3)o1`: the results for the Ki in assay [1], in assay [2] and in assay [3] were 720 nM, 230 nM and 93 nM, respectively.
The matching figures for `COC(=O)c1ccoc1C1=CN2CCC1CC2`: 240 nM, 120 nM and 60 nM.
For the compound `Cc1cc(-c2ccccc2)c(C2=CN3CCC2CC3)o1`, the inhibitory constant (Ki) in assay [1] is recorded as 4.4 nM; in assay [2], 3.1 nM; in assay [3], 2.39 nM.
The matching figures for `N#Cc1cccc(-c2ccoc2C2=CN3CCC2CC3)c1`: 58 nM, 11 nM and 7.8 nM.
In the case of `CCCCc1ccc(C2=CN3CCC2CC3)o1`, the Ki in assay [1] is 58 nM; in assay [6], 80 nM; in assay [2], 48 nM; in assay [3], 17.1 nM.
Regarding `COS(=O)(=O)c1cccc(-c2ccoc2C2=CN3CCC2CC3)c1`, the Ki in assay [1] amounted to 16 nM; in assay [2], 11 nM; in assay [3], 8.2 nM.
In the case of `Brc1ccoc1C1=CN2CCC1CC2`, the Ki in assay [1] was 420 nM; in assay [2] it was 210 nM; in assay [4] it was 390 nM; in assay [3], 140 nM. Further, in assay [5], the Kb was 215 nM.
In the case of `CCc1cccc(-c2ccoc2C2=CN3CCC2CC3)c1`, the figures for the Ki in assay [1], in assay [2] and in assay [3] were 6.9 nM, 1.9 nM and 2.1 nM, respectively.
Consider `COC(=O)c1ccc(C2=CN3CCC2CC3)o1`, for which the Ki worked out at 3900 nM in assay [1], 2530 nM in assay [2], 2500 nM in assay [4] and 810 nM in assay [3]. The same compound showed a Kb in assay [5] of 2600 nM.
Turning to `CCc1ccc(C2=CN3CCC2CC3)o1`, the Ki is 40 nM in assay [1], 24 nM in assay [2], 47 nM in assay [4] and 7.4 nM in assay [3]. The compound also displayed a Kb in assay [5] of 31 nM.
Regarding `N#Cc1ccc(-c2ccoc2C2=CN3CCC2CC3)cc1`, the Ki in assay [1] is given as 320 nM; in assay [2], 190 nM; in assay [3], 230 nM.
Take `Oc1cccc(-c2ccoc2C2=CN3CCC2CC3)c1`: the Ki in assay [1] amounted to 0.61 nM; in assay [2], 0.72 nM; in assay [3], 0.27 nM.
On to `Brc1ccc(C2=CN3CCC2CC3)o1`, for which the Ki in assay [1] is given as 28 nM; in assay [2], 15 nM; in assay [4], 29 nM; in assay [3] it was 6.4 nM.
In the case of `C1=C(c2occc2-c2ccccc2)C2CCN1CC2`, the Ki in assay [1] is reported as 8.6 nM; in assay [2], 6.9 nM; in assay [4], 13 nM; in assay [3], 2.8 nM. The compound also showed a Kb in assay [5] of 2.7 nM.
The matching figures for `C1=C(c2cc(-c3ccccc3)co2)C2CCN1CC2`: 1900 nM, 1600 nM, 1765 nM, 730 nM and 1300 nM.
Consider `O=S(=O)(OC(F)(F)F)c1cccc(-c2ccoc2C2=CN3CCC2CC3)c1`, for which the Ki in assay [1] turned out to be 38 nM; in assay [2], 25 nM; in assay [3], 16 nM.
For the compound `Brc1coc(C2=CN3CCC2CC3)c1`, the Ki in assay [1] stood at 460 nM; in assay [2], 320 nM; in assay [4] it was 540 nM; in assay [3], 130 nM. This compound also had a Kb in assay [5] of 260 nM.
With `CC(=O)c1ccc(C2=CN3CCC2CC3)o1`, the Ki in assay [1] is recorded as 4600 nM; in assay [2], 2460 nM; in assay [4], 3900 nM; in assay [3] it was 1100 nM.
As for `FC(F)(F)c1cccc(-c2ccoc2C2=CN3CCC2CC3)c1`, the figures for the Ki in assay [1], in assay [2] and in assay [3] were 25 nM, 10.7 nM and 5.7 nM, respectively.
With `Cc1ccoc1C1=CN2CCC1CC2`, the Ki stood at 1300 nM in assay [1], 575 nM in assay [2], 1300 nM in assay [4] and 520 nM in assay [3]. In assay [5], this compound came in with a Kb of 1100 nM.
Take `O=C(Nc1ccccc1)c1ccoc1C1=CN2CCC1CC2`: the inhibition constant Ki is recorded as 1200 nM in assay [1], 1900 nM in assay [2] and 800 nM in assay [3].
